According to ChEMBL document CHEMBL1137646, “Intracellular metabolism and persistence of the anti-human immunodeficiency virus activity of 2',3'-didehydro-3'-deoxy-4'-ethynylthymidine, a novel thymidine analog” (Antimicrob Agents Chemother, 2007):
Active and inactive are the calls of the source. The calls are words filed in the database; no cut-off is given here.

Columns and labels:
[1] = test system: Human immunodeficiency virus 1; test: Antiviral activity against 0.1 MOI HIV1 3B infected in human TZM-b1 cells assessed as inhibition of viral replication after 24 hrs by luciferase assay; assay type: functional, organism-based
In short: (§1)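 TZM-bl cells in phenol red-free RPMI 1640 were infected with HIV-1 IIIB (MOI 0.1) at the time of adding drug at various concentrations, and drug and virus stayed together for 24 h. Lysate luciferase was measured with uninfected background subtracted, in quintuple wells. Inhibition was the mean signal relative to drug-free infected cells.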

[2] = test system: Human immunodeficiency virus 1; test: Antiviral activity against 0.1 MOI HIV1 3B infected in human TZM-b1 cells assessed as inhibition of viral replication at 0.14 uM after 24 hrs by luciferase assay; assay type: functional; settings: Human immunodeficiency virus 1, 3B, TZM-b1, 24 h
In short: (§2)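 TZM-bl cells were plated at 0.5 x 10^4 per well in phenol red-free RPMI 1640 and allowed to adhere 15-18 h at 37°C. After a medium change, drug was added with quintuple wells per concentration, and cells were infected at the same time with HIV-1 IIIB at MOI 0.1. After 24 h, cells were lysed and luciferase was read minus the uninfected background. Values are percentage of mean luminescence in drug-free wells.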

[3] = test system: Human immunodeficiency virus 1; test: Antiviral activity against 0.1 MOI HIV1 3B infected in human TZM-b1 cells assessed as inhibition of viral replication at 0.18 uM after 24 hrs by luciferase assay; assay type: functional; settings: Human immunodeficiency virus 1, 3B, TZM-b1, 24 h; in short: as §2
[4] = test system: Human immunodeficiency virus 1; test: Antiviral activity against 0.1 MOI HIV1 3B in 24 hrs pretreated human TZM-b1 cells infected 0 hr post drug removal assessed as inhibition of viral replication at 0.18 uM measured 24 hrs postinfection by luciferase assay; assay type: functional; settings: Human immunodeficiency virus 1, 3B
In short: (§3)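 TZM-bl cells (kept in DMEM) were plated at 0.5 x 10^4 per well in phenol red-free RPMI 1640 and left to adhere 15-18 h at 37°C. They were then exposed to drug for 24 h with quintuple wells per concentration. Medium was changed to remove drug, and cells were infected with HIV-1 IIIB at MOI 0.1 at 0, 24 or 48 h after removal. Luciferase was read 24 h post-infection after subtracting the uninfected background. Inhibition is expressed relative to drug-free control wells.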

[5] = Half life in plasma of HIV1-infected patient administered as single dose; assay type: ADME, cell-free; settings: human
[6] = test system: Human immunodeficiency virus 1; test: Antiviral activity against 0.1 MOI HIV1 3B infected in human TZM-b1 cells assessed as inhibition of viral replication at 0.11 uM after 24 hrs by luciferase assay; assay type: functional; settings: Human immunodeficiency virus 1, 3B, TZM-b1, 24 h; in short: as §2
[7] = test system: Human immunodeficiency virus 1; test: Antiviral activity against 0.1 MOI HIV1 3B in 24 hrs pretreated human TZM-b1 cells infected 24 hrs post drug removal assessed as inhibition of viral replication at 0.04 to 0.18 uM measured 24 hrs postinfection by luciferase assay; assay type: functional, organism-based; in short: as §3
[8] = test system: Human immunodeficiency virus 1; test: Antiviral activity against 0.1 MOI HIV1 3B in 24 hrs pretreated human TZM-b1 cells infected 48 hrs post drug removal assessed as inhibition of viral replication at 0.04 to 0.18 uM measured 24 hrs postinfection by luciferase assay; assay type: functional, organism-based; in short: as §3
[9] = Half life in plasma of HIV1-infected patient; assay type: ADME, cell-free; settings: human
CCRF-CEM [10] = test: Drug metabolism in human CEM cells assessed as radioactive 2', 3'-didehydro-3'-deoxy-4'-ethynylthymidine triphosphate accumulation at 2 uM assessed per 10^6 cells; assay type: ADME, cell-based; settings: TDE = time-dependent effect
In short: (§4)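 CEM cells (2 x 10^7/ml) in RPMI 1640 with 10% dialyzed FBS were incubated at 37°C with 2 µM [3H]analog (75 mCi/mmol) and harvested at 2, 4, 8, 12, 16 and 24 h. Cells were washed in ice-cold PBS with 20 µM dipyridamole and extracted with 15% TCA. Neutralized extracts were separated on a Partisil SAX column with an H2O to 300 mM potassium phosphate gradient and radiometric detection, reported as pmol/10^6 cells, mean ± SD of three experiments.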

CCRF-CEM [11] = test: Drug metabolism in human CEM cells assessed as radioactive stavudine monophosphate accumulation at 2 uM after 12 hrs assessed per 10^6 cells; assay type: ADME, cell-based; in short: as §4
CCRF-CEM [12] = test: Stability in human CEM cells assessed as intracellular radioactive triphosphate metabolite accumulation at 2 uM incubated for 24 hrs measured after 24 hrs of compound removal assessed per 10^6 cells; assay type: ADME, cell-based
In short: (§5)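 CEM cells were loaded with 2 µM [3H]analog (75 mCi/mmol) for 24 h, washed, and resuspended in drug-free medium. Intracellular metabolites were then measured by SAX-HPLC with radiometric detection at 0, 2, 4, 8, 12 and 24 h after removal. Values are pmol/10^6 cells, mean ± SD of three experiments.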

CCRF-CEM [13] = test: Drug metabolism in human CEM cells assessed as radioactive zidovudine diphosphate accumulation at 2 uM assessed per 10^6 cells; assay type: ADME, cell-based; settings: TDE = time-dependent effect; in short: as §4
CCRF-CEM [14] = test: Drug metabolism in human CEM cells assessed as radioactive stavudine diphosphate accumulation at 2 uM assessed per 10^6 cells; assay type: ADME, cell-based; settings: TDE = time-dependent effect; in short: as §4
CCRF-CEM [15] = test: Drug metabolism in human CEM cells assessed as radioactive stavudine monophosphate accumulation at 2 uM assessed per 10^6 cells; assay type: ADME, cell-based; settings: TDE = time-dependent effect; in short: as §4
[16] = test system: Human immunodeficiency virus 1; test: Antiviral activity against 0.1 MOI HIV1 3B in 24 hrs pretreated human TZM-b1 cells infected 24 hrs post drug removal assessed as inhibition of viral replication at 1 to 6 uM measured 24 hrs postinfection by luciferase assay; assay type: functional, organism-based
In short: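 TZM-bl cells were plated in phenol red-free RPMI 1640, allowed to adhere 15–18 h at 37°C, then exposed to a range of drug concentrations for 24 h. Medium was changed to remove extracellular drug, and cells were infected with HIV-1 IIIB (MOI 0.1) at 0, 24 or 48 h after removal. Luciferase was read 24 h post-infection with uninfected-cell background subtracted, in quintuple wells, and expressed relative to no-drug wells.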

CCRF-CEM [17] = test: Drug metabolism in human CEM cells assessed as radioactive stavudine triphosphate accumulation at 2 uM assessed per 10^6 cells; assay type: ADME, cell-based; settings: TDE = time-dependent effect; in short: as §4
CCRF-CEM [18] = test: Drug metabolism in human CEM cells assessed as radioactive zidovudine triphosphate accumulation at 2 uM assessed per 10^6 cells; assay type: ADME, cell-based; settings: TDE = time-dependent effect; in short: as §4
CCRF-CEM [19] = test: Drug metabolism in human CEM cells assessed as radioactive stavudine diphosphate accumulation at 2 uM after 12 hrs assessed per 10^6 cells; assay type: ADME, cell-based; in short: as §4
CCRF-CEM [20] = test: Drug metabolism in human CEM cells assessed as radioactive 2', 3'-didehydro-3'-deoxy-4'-ethynylthymidine diphosphate accumulation at 2 uM assessed per 10^6 cells; assay type: ADME, cell-based; settings: TDE = time-dependent effect; in short: as §4
CCRF-CEM [21] = test: Stability in human CEM cells assessed as intracellular radioactive phosphorylated metabolite accumulation at 2 uM incubated for 24 hrs measured after 8 hrs of compound removal assessed per 10^6 cells; assay type: ADME, cell-based; in short: as §5
CCRF-CEM [22] = test: Drug metabolism in human CEM cells assessed as radioactive stavudine triphosphate accumulation at 2 uM after 12 hrs assessed per 10^6 cells; assay type: ADME, cell-based; in short: as §4
CCRF-CEM [23] = test: Drug metabolism in human CEM cells assessed as radioactive 2', 3'-didehydro-3'-deoxy-4'-ethynylthymidine monophosphate accumulation at 2 uM assessed per 10^6 cells; assay type: ADME, cell-based; settings: TDE = time-dependent effect; in short: as §4
[24] = test system: Human immunodeficiency virus 1; test: Antiviral activity against 0.1 MOI HIV1 3B in 24 hrs pretreated human TZM-b1 cells infected 24 hrs post drug removal assessed as inhibition of viral replication at 1 to 6 uM measured 24 hrs postinfection by luciferase assay
[25] = test system: Human immunodeficiency virus 1; test: Antiviral activity against 0.1 MOI HIV1 3B infected in human TZM-b1 cells assessed as inhibition of viral replication at 2 uM after 24 hrs by luciferase assay; assay type: functional; settings: Human immunodeficiency virus 1, 3B, TZM-b1, 24 h; in short: as §1
[26] = test system: Human immunodeficiency virus 1; test: Antiviral activity against 0.1 MOI HIV1 3B infected in human TZM-b1 cells assessed as inhibition of viral replication at 6 uM after 24 hrs by luciferase assay; assay type: functional; settings: Human immunodeficiency virus 1, 3B, TZM-b1, 24 h; in short: as §1
CCRF-CEM [27] = test: Drug metabolism in human CEM cells assessed as radioactive zidovudine monophosphate accumulation at 2 uM assessed per 10^6 cells; assay type: ADME, cell-based; settings: TDE = time-dependent effect; in short: as §4

Cc1ccnc2c1NC(=O)c1cccnc1N2C1CC1 [NEVIRAPINE]
inhibition [1]: Dose-dependent effect | inhibition at 0.14 µM [2]: 50% | inhibition at 0.18 µM [3]: 50% | inhibition at 0.18 µM [4]: < 50% | half-life [5]: 30 h | inhibition at 0.11 µM [6]: 50% | inhibition [7]: inactive | inhibition [8]: inactive | half-life [9]: 30 h

Cc1cn([C@H]2C=C[C@@H](CO)O2)c(=O)[nH]c1=O [STAVUDINE]
Activity (CCRF-CEM [10]): tde | Activity (CCRF-CEM [11]): 1.2 pmol | inhibition [1]: Dose-dependent effect | Stability (CCRF-CEM [12]): Unstable | Activity (CCRF-CEM [13]): tde | Activity (CCRF-CEM [14]): tde | Activity (CCRF-CEM [15]): tde | inhibition [16]: inactive | Activity (CCRF-CEM [17]): tde | Activity (CCRF-CEM [18]): tde | Activity (CCRF-CEM [19]): 1.2 pmol | Activity (CCRF-CEM [20]): tde | Stability (CCRF-CEM [21]): 0.2 pmol | Activity (CCRF-CEM [22]): 1.2 pmol | Activity (CCRF-CEM [23]): tde | inhibition [24]: inactive | inhibition at 2 µM [25]: 50% | inhibition at 6 µM [26]: 50% | Activity (CCRF-CEM [27]): tde
